Reference: publication PMC11960622 (RSC Advances, 2025)

Key:
HepG2 cells = experiment: MTT cytotoxicity assay, HepG2; assay type: cell-based; details: for IC50: Homo sapiens, HepG2, 72 h, read-out: IC50 HepG2; for fold toxic to HepG-2 cells than ordinary VERO cells: selectivity VERO/HepG-2
In short: (§1)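 ATCC cells in RPMI 1640 with 10% heat-inactivated FBS and penicillin/streptomycin, 37 °C, 5% CO2. Trypsinized cells seeded at 1000–2000 per well, grown 24 h, then exposed 72 h to free or Cs/PVA-nanogel-loaded test compound (0.1, 10, 100, 1000 μM). MTT 2 h, formazan dissolved in acidified isopropanol, A570 read. Viability expressed versus control; IC50 derived.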

HCT116 cells = experiment: MTT cytotoxicity assay, HCT116; assay type: cell-based; details: for IC50: Homo sapiens, HCT-116, 72 h, read-out: IC50 HCT116; for fold more toxic to HCT-116 cells than normal VERO cells: selectivity VERO/HCT-116
MCF-7 cells = experiment: MTT cytotoxicity assay, MCF-7; assay type: cell-based; details: for IC50: Homo sapiens, MCF7, 72 h, read-out: IC50 MCF-7; for fold more toxic to MCF-7 cells than ordinary VERO cells: selectivity VERO/MCF-7
In short: as §1

A549 cells = experiment: MTT cytotoxicity assay, A549; assay type: cell-based; details: for IC50: Homo sapiens, A549, 72 h, read-out: IC50 A549; for fold more toxic to A549 cells than VERO normal cells: selectivity VERO/A549
In short: as §1

calf thymus DNA = experiment: DNA/methyl green assay; details: read-out: DNA binding IC50; methyl green displacement, 24 h, pH 7.5
In short: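 Calf thymus DNA (10 mg) and methyl green (20 mg) in 100 mL 0.05 M Tris–HCl pH 7.5 with 7.5 mM MgSO4, stirred 24 h at 37 °C. Ethanol solutions of test compounds at 10, 100 and 1000 μM were dried under vacuum in wells, then complex added. Incubated at room temperature in the dark; A642.5–645 read at 24 h, normalized to untreated complex; IC50 fitted. Doxorubicin control.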

topo-II enzyme = experiment: In vitro topoisomerase II inhibitory activity; assay type: biochemical; details: read-out: Topo-II assay IC50

Row | Structure (SMILES) | IC50 (HepG2 cells) [µM] | fold toxic to HepG-2 cells than ordinary VERO cells (HepG2 cells) [fold] | IC50 (HCT116 cells) [µM] | fold more toxic to HCT-116 cells than normal VERO cells (HCT116 cells) [fold] | IC50 (MCF-7 cells) [µM] | fold more toxic to MCF-7 cells than ordinary VERO cells (MCF-7 cells) [fold] | IC50 (A549 cells) [µM] | fold more toxic to A549 cells than VERO normal cells (A549 cells) [fold] | IC50 (calf thymus DNA) [µM] | IC50 (topo-II enzyme) [µM]
1 | NC1=NN(C(=O)C=Cc2ccccc2)C(=O)C1N=Nc1ccccc1C(=O)O (stereo not drawn) [Compound 2, 2-((3-Amino-1-cinnamoyl-5-oxo-4,5-dihydro-1H-pyrazol-4-yl)diazenyl)benzoic acid] | 8.8 ± 0.5 | 6.78 | 10.6 ± 1.5 | 5.63 | 8.3 ± 0.5 | 7.19 | 6.3 ± 0.5 | 9.48 | 37 ± 3.9 | 1.31 ± 0.4
2 | NC1=NN(c2ccc([N+](=O)[O-])cc2[N+](=O)[O-])C(=O)C1N=Nc1ccccc1C(=O)O (stereo not drawn) [Compound 3, 2-((3-Amino-1-(2,4-dinitrophenyl)-5-oxo-4,5-dihydro-1H-pyrazol-4-yl)diazenyl)benzoic acid] | 8.95 ± 0.5 | 6.08 | 11 ± 1.1 | 4.95 | 8.65 ± 0.8 | 6.29 | 6.1 ± 0.5 | 8.92 | 38.6 ± 3.8 | 1.49 ± 0.4
3 | NC1=NC(=NS(=O)(=O)c2ccc(N)cc2)NC(=O)C1N=Nc1ccccc1C(=O)O (stereo not drawn) [Compound 4, 2-((4-Amino-2-(((4-aminophenyl)sulfonyl)imino)-6-oxo-1,2,5,6-tetrahydropyrimidin-5-yl)diazenyl)-benzoic acid] | 7.12 ± 0.5 | 8.07 | 9.77 ± 1.1 | 5.88 | 7.85 ± 0.5 | 7.32 | 5.5 ± 0.5 | 10.44 | 36 ± 3.5 | 1.2 ± 0.4
4 | COc1cccc2c1C(=O)c1c(O)c3c(c(O)c1C2=O)C[C@@](O)(C(=O)CO)C[C@@H]3O[C@H]1C[C@H](N)[C@H](O)[C@H](C)O1 [Doxorubicin, reference compound] |  |  |  |  |  |  | 8.54 ± 0.8 |  | 31.3 ± 1.8 | 0.94 ± 0.4
